# Source: PubChem BioAssay (several laboratories)
# In the library only some 2.7% were active in any assay of this set; here they are far more common.
# RAM network inh – inhibitors of the yeast RAM network, primary screen, dse1pr::URA3 reporter, 5-FOA selection. 1.8% of 190,000 active. S. cerevisiae dse1pr::URA3 reporter, 5-FOA growth OD615, 2 d; analog-sensitive cbk1-as2 kinase mutant strain. inhibition, % at 50 µM;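 active means inhibition above a set limit, 3 SD over mean compound inhibition, cut at about 8.4% in these data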;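 further: inhibition rescues growth on 5-FOA so higher OD means more RAM inhibition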
# SDO1 yeast rescue – growth rescue of sdo1-depleted yeast, primary screen, S. cerevisiae, bone marrow failure model; S. cerevisiae sdo1-depleted JHY4D growth rescue, OD600 30 h; hits give high values; pdr5 snq2 efflux-pump mutant strain; z-score at 10 µM; 0.21% of 140,000 active; AID 817, 2007;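 active means z-score above 3 at both the 24 hr and the 30 hr optical density reads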
# BB579 growth dn – growth inhibitors of yeast BB579 in restrictive medium, primary screen, yeast lifespan-shortening project, S. cerevisiae. OD615, 48 h. inhibition, % at 10 µM. 0.51% of 140,000 active;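 active means inhibition above a set limit, 3 SD over the mean compound inhibition, cut at about 44% in these data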
#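 Assay system: S. cerevisiae DeaD strain BB579 yeast. Medium: CSMM-D restrictive synthetic medium containing dextrose (glucose). Times: 4 h cell preincubation, 48 h compound exposure, 30 °C humidified. Signal: OD615 turbidity measurement. Benchmarks: positive control amphotericin B 10 µg/mL.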
# Yeast lifespan up – compounds extending yeast replicative lifespan, primary screen, S. cerevisiae, OD615 | S. cerevisiae growth with nicotinamide; deaD strain in restrictive glucose medium | inhibition of the nicotinamide effect, % at 10 µM | 0.68% of 130,000 active;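 active means inhibition above a set limit, placed 3 SD over the median of all compounds, cut at about 26% in these data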
#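 assay system = DeaD-strain S. cerevisiae | measured by = absorbance at 615 nm | probe or stimulus = nicotinamide 1.5 mM | buffer or medium = CSMM-D glucose medium, restrictive | times = 48 h at 30 °C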
# Hits are given with their value; – = inactive; · = no result given.
SMILES,RAM network inh,SDO1 yeast rescue,BB579 growth dn,Yeast lifespan up
CCOC(=O)c1cc(CC)sc1NC(=O)c1cc(OC)c(OC)c(OC)c1,11,–,–,–
O=C(OCc1nc2ccccc2s1)C1CCN(S(=O)(=O)c2cccs2)CC1,9.9,–,–,–
COc1cc(NC(=O)COC(=O)/C=C/c2ccccc2Cl)cc(OC)c1,10,–,–,–
COc1ccc(C(=O)C(CN2CCOCC2)c2ccccc2)cc1 (stereo not drawn),–,–,–,61.3
CCSc1nnc(NC(=O)CSc2nc(C)cc(C)n2)s1,–,–,–,35.9
O=C(NCc1ccccn1)NC12CC3CC(CC(C3)C1)C2,–,–,–,32
Clc1cccc(CSc2nnc(-c3sccc3-n3cccc3)o2)c1,8.9,–,–,–
Cc1ccc(OCCC(=O)Nc2ccc(F)c(F)c2)cc1,–,–,–,–
Cc1cccn2c(N)c(-c3ccccc3)nc12,–,–,–,–
C#CC[N+](CC)(CC)CC#Cc1cccc(Cl)c1,–,–,–,–
Cc1ccc(S(=O)(=O)Nc2ccc(N=Nc3ccc(O)cc3)cc2)cc1,10.9,–,–,–
O=[N+]([O-])c1ccc(Cl)c(/C=N/NC(=S)Nc2ccccc2)c1,–,–,–,–
CCCc1ccc(Oc2c(-c3ccc(O)c(C)c3O)n[nH]c2C)cc1,9.1,–,99.4,–
O=C(CSc1nnc2n1CCCN2)c1ccc(Cl)cc1,–,–,–,–
CC(C)N=C(NS(=O)(=O)c1ccccc1)C(Cl)(Cl)Cl,–,–,–,40
O=C1c2ccccc2-c2onc3ccc(Oc4ccccc4)c1c23,–,–,–,·
O=c1c2c3c(sc2ncn1/N=C/c1ccc([N+](=O)[O-])o1)CCCC3,–,–,–,65
Cc1ccc2[nH]c(=O)c(CN(CCCN3CCOCC3)Cc3nnnn3C3CCCC3)cc2c1,–,–,–,–
CC(C)CNC(=O)CSc1nnc(CN2CCCCCC2=O)n1-c1ccccn1,–,–,–,29
COc1ccc(NC(=S)N2CCN(CCN=CC3=C(O)CC(c4ccccc4)CC3=O)CC2)cc1 (stereo not drawn),–,–,–,50
Cc1cccc(N2CCN(C(=O)Cc3ccc(-n4c(=O)[nH]c5ccsc5c4=O)cc3)CC2C)c1 (stereo not drawn),–,–,–,–
COc1cc(OC)cc(-c2nnc(SCc3c(F)cccc3Cl)o2)c1,8.9,–,–,–
O=C(C(=O)N1CCN(c2ccc(F)cc2)CC1)c1c[nH]c2ccccc12,10.3,·,·,·
Cc1ncc([N+](=O)[O-])n1Cc1cccc2ccccc12,–,–,–,–
CC(=O)NCCc1nc2ccccc2n1Cc1ccc(C)cc1,–,–,–,–
SMILES,RAM network inh,SDO1 yeast rescue,BB579 growth dn,Yeast lifespan up
Cc1ccc(C)c(NC(=S)NC(NC(=O)Cc2cccc3ccccc23)C(Cl)(Cl)Cl)c1 (stereo not drawn),–,–,–,–
CCn1cc(Br)c(C(=O)Nc2cccc(SC)c2)n1,–,–,–,–
Cc1oncc1-c1csc(-c2ccccc2Cl)n1,9.5,·,·,·
CC1=NOC(=O)/C1=C/c1ccc(-c2ccc(Cl)cc2)o1,–,–,92,–
CCc1c(C)nc(SCC(=O)Nc2nc(-c3ccc(OC)cc3)cs2)[nH]c1=O,11,·,·,·
CC(=O)OCCNc1cc(N2CCN(C)CC2)c2noc3c2c1C(=O)c1ccccc1-3,10.4,–,–,–
O=[N+]([O-])c1cc2oc3c(c2c(C=NCc2ccncc2)c1O)CCCC3,–,–,–,66.8
CCCC(=Nc1ccccc1OC)C1=C(O)CC(c2ccccc2)CC1=O (stereo not drawn),–,–,–,58.7
CC1Cc2cc(-c3csc(NC(=O)Cc4cccs4)n3)ccc2N1S(C)(=O)=O (stereo not drawn),–,–,–,–
Cc1ccc(N2CCOCC2)c2c1C(=O)c1ccccc1C2=O,–,–,62.8,–
CC(=O)OCCNc1cc(SC(C)C)c2nonc2c1[N+](=O)[O-],–,·,·,·
Cc1ccc(/C=C2\C(=O)Nc3ccccc32)o1,–,–,60.3,–
Cc1ccc(/C=N/Nc2nnc(Cl)c3ccccc23)cc1,–,–,–,–
COC(=O)c1c(C)nn(-c2ccccc2)c1N,–,–,–,–
Cc1cccn2c(=O)c(/C=C(\C#N)C(=O)NCc3ccco3)c(N3CCC(C(N)=O)CC3)nc12,–,–,–,–
CSc1ccc(OC2CCN(Cc3ccccc3)CC2)cc1,–,–,–,–
CCN(CCCNC(=O)C1CCCN(S(=O)(=O)CC)C1)c1cccc(C)c1 (stereo not drawn),–,–,–,–
CCSc1nc2ccccc2n1C(=O)/C=C/c1ccc(OC)c(OC)c1,10,–,–,–
CCN(C(=O)c1ccc2c(Cl)c3c(nc2c1)CCC3)c1cccc(C)c1,–,–,–,39
Cc1ccc(S(=O)(=O)c2cn(CC(=O)Nc3ccccc3)c3ccc(F)cc3c2=O)cc1,–,–,–,–
O=C(Cc1ccc(-n2c(=O)[nH]c3ccsc3c2=O)cc1)N1CCN(c2ccc(Cl)cc2)CC1,8.4,–,–,–
O=C(CSc1nnc(-c2cccnc2)s1)Nc1cccc(C(=O)O)c1,10.3,–,–,–
Cc1cccc(N(C(=O)c2ccc(Cl)cc2)C2CS(=O)(=O)CC2OC(=O)c2ccc(Cl)cc2)c1 (stereo not drawn),–,–,–,–
O=C(c1cnn2c(C(F)F)cc(C3CC3)nc12)N1CCCC1,–,–,–,107.4
O=[N+]([O-])c1ccc(NCCCNS(=O)(=O)c2ccc(Cl)cc2)c(Cl)c1,10.4,–,–,–
SMILES,RAM network inh,SDO1 yeast rescue,BB579 growth dn,Yeast lifespan up
O=C1CCCC2=C1C(Cc1ccccc1)C1=C(CCCC1=O)O2,–,–,–,–
COc1ccc(C(CC(=O)O)NC(=O)c2cccs2)cc1 (stereo not drawn),–,–,–,–
CCn1c2ccccc2c2cc(NC(=O)c3cc(OC)cc(OC)c3)ccc21,8.6,–,–,–
Oc1ccc2ccccc2c1C=Nc1ccc(N2CCOCC2)cc1,–,–,–,49
Cc1ccc(NC(=O)CCn2cnc3ccccc3c2=O)c(C)c1,–,·,·,·
COc1ccccc1C(=O)N1CCC(C(=O)c2ccc(F)cc2)CC1,–,–,–,–
CCC/C=C(\CCC)C(NS(=O)(=O)c1ccc(C(F)(F)F)cc1)c1ccccc1 (stereo not drawn),11.3,–,–,–
Cc1nnc(NCCc2ccccc2)[nH]c1=O,–,–,–,–
COc1ccc(/C=N/NC(=O)c2nc(-c3ccccc3)n(-c3ccccc3)n2)cc1,–,–,–,–
COCCn1c(SCC(=O)Nc2cccc(OC)c2)nc2c(oc3ccccc32)c1=O,–,·,·,·
O=C(NCCCN1CCOCC1)/C(=C/c1ccc(F)cc1)NC(=O)c1ccccc1,–,·,·,·
CCO[C@@H]1OC(C(=O)NCc2nc3ccccc3[nH]2)=C[C@H](C)[C@H]1CCCO,–,·,·,·
O=[N+]([O-])c1ccc(-c2cn(-c3ccccc3)c(=S)[nH]2)cc1,10,–,–,–
